This is a sample that favours compounds with a hit; in the whole collection about 11% have one here.
SF1 activator = activators of human nuclear receptor SF-1; Q13285; CHO-K1 Gal4-SF-1 LBD luciferase reporter; % increase over DMSO SF-1-specific signal; activation, % at 10 µM; 65,000 tested, 1.9% active; AID 522;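 active = activation above the mean activation of all tested compounds plus 3 SD, cut at about 50% in these data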
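Test system: CHO-K1 cells with Gal4–hSF-1 LBD chimera plus Gal4-driven luciferase; Input: 4,000 cells/well; Compound: 10 µM only; Times: 20 h compound treatment, 37 °C; Measured by: steady-glow luciferase luminescence, read after 15 min reagent incubation; Measure: percent activation versus DMSO; Control set: DMSO and mock-transfected background; Replicates: one test per compound.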
D1 mod = allosteric modulators of human D1 dopamine receptor; HEK293 D1, CRE-luciferase, dopamine EC30 potentiation; actives deviate in either direction; B-score at 10 µM; 58,000 tested, 5.9% active; AID 641;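 active = luminescence count or its row- and column-corrected plate score outside the 99.7% band of the plate's sample wells, on either side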
RORA act = activators of human nuclear receptor RORA | P35398 | CHO-K1 Gal4-RORA LBD luciferase reporter, luminescence; percent increase over mock-subtracted basal signal | activation, % at 10 µM | 65,000 tested, 1.5% active | AID 560;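 active = activation above the mean of all tested compounds plus 3 SD, cut at about 49% in these data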;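 also: 0% = DMSO-treated RORA cells and 100% = added signal equal to DMSO minus mock-transfected cells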
M1 antag = M1 muscarinic receptor (rat) antagonism; P08482; CHO-M1 cells, Fluo-4 calcium, ACh EC80 antagonist mode; hits give low values; B-score at 10 µM; 64,000 tested, 3.4% active; AID 628;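 active = calcium fluorescence response, raw or row-and-column corrected B-score, differing from the plate sample mean either way at a set confidence level, mostly lower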
Target sequence (P08482 whole entry, looked up): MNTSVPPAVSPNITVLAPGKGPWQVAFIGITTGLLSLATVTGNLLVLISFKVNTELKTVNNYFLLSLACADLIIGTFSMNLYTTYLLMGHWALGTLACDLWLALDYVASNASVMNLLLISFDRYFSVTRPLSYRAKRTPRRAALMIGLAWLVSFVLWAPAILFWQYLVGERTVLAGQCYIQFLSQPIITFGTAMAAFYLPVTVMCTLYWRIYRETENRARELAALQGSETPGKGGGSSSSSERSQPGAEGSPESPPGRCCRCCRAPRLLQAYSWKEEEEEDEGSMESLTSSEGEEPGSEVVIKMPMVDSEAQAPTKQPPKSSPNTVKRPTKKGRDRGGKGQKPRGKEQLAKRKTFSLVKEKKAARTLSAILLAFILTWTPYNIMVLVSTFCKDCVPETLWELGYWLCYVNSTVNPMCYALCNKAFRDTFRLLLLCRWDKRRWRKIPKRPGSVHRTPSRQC
mHtt clearance = mutant huntingtin protein clearance. 47,000 tested, 0.42% active. inhibition, % at 1.5 µM. HeLa Exon1htt(103Q)mCFP, aggregate imaging; zero = plate's median compound well;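 active = inhibition of aggregate fluorescence above about 70%, also judged a hit by eye on the cell image, limit read from the data, passing the limit was not always enough; inconclusive = no rule stated for this call; inactive = not judged a hit on image review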;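 also: cells exposed to compound for three days before fixation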
M1 agonist = activates the M1 muscarinic receptor. CHO-M1 cells, Fluo-4 calcium fluorescence, agonist mode; hits give high values. B-score at 10 µM. 64,000 tested, 3% active. AID 626;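 active = fluorescence rise, raw or as B-score row- and column-corrected plate score, outside the 99.7% band of its plate's samples, either direction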
M1 agonist conf = rat M1 muscarinic agonism, confirmation; fluorescence change (max-min) at 10 µM; CHO-M1 cells, Fluo-4 calcium fluorescence, agonist mode; actives lie on both sides; 1,700 tested, 19% active; shares compounds with M1 agonist;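 active = fluorescence change differs from the solvent-only DMSO control mean at a set confidence level in both duplicate runs; inconclusive = differs from solvent-only control mean in just one of two runs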;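 also: an EC20 dose of acetylcholine follows compound addition during the same imaging run; raw fluorescence intensity difference in instrument units with no normalization to controls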
M4 agonist ctr = rat M4 muscarinic agonism, M1 counter-screen; shares compounds with M1 agonist; CHO M4/Gqi5 cells, Fluo-4 calcium fluorescence, agonist mode; actives lie on both sides; fluorescence change (max-min) at 10 µM; 1,700 tested, 9% active;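 active = fluorescence change differing from the plate's solvent-only control wells at 99.7% confidence in both duplicates, whether higher or lower; inconclusive = differs from solvent controls in only one of two duplicates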
The depositor's hits bear a star.

For O=C(Nc1ccccc1C(=O)NCc1cccnc1)c1ccco1 the results were SF1 activator -1, RORA act 11, M1 antag 1.7 and M1 agonist 2.6.
CCOC(=O)N1CCC(Nc2ncnc3c2cnn3-c2ccccc2)CC1 was read as SF1 activator 15, D1 mod -2.3, RORA act 1, M1 antag 0.5 and M1 agonist 0.25.
CCN(CC)c1nc2ccccc2nc1C(C#N)C(=O)NCCCOC (centres undefined) was read as SF1 activator -5, D1 mod 2.3, RORA act 10, M1 antag -0.6, M1 agonist 5*, M1 agonist conf -4 and M4 agonist ctr -30.
COc1ccc(CN(Cc2ccccn2)C(=O)CN2C(=O)C(C)Oc3ccccc32)cc1 (centres undefined) was read as SF1 activator 2, D1 mod 0.23, RORA act -14, M1 antag -1.1, mHtt clearance 36, M1 agonist 15*, M1 agonist conf -13 and M4 agonist ctr -39.
Screening CCCCNC(=O)CC1Nc2ccccc2NC1=O (centres undefined) returned SF1 activator 10, D1 mod -0.56, RORA act 22, M1 antag -0.48, M1 agonist 7.9*, M1 agonist conf 30 and M4 agonist ctr inconclusive.
Screening O=C(Nc1ccc2c(c1)OCCO2)c1ccc(Br)c(S(=O)(=O)N2CCOCC2)c1 returned SF1 activator 26, D1 mod 0.017, RORA act 30, M1 antag -0.65, M1 agonist 11*, M1 agonist conf inconclusive and M4 agonist ctr -68.
Screening CCS(=O)CCSc1nc2ccccc2s1 (centres undefined) returned mHtt clearance 10.
Cc1csc(NC(=O)c2sc3nc(-c4cccs4)ccc3c2N)n1 was read as SF1 activator 50*, D1 mod -2.8*, RORA act 38, M1 antag -1.3, mHtt clearance 18, M1 agonist 54*, M1 agonist conf inconclusive and M4 agonist ctr inconclusive.
For CCCCNC(=O)CSc1nnc(Cc2ccccc2)n1CC the results were mHtt clearance -73.
O=C(CSC1=NCCS1)Nc1ccnc2ccccc12 was read as SF1 activator -67, D1 mod -2.6, RORA act -73, M1 antag -1.5, M1 agonist 4.2*, M1 agonist conf 7.1 and M4 agonist ctr inconclusive.
For CN1CCCc2cc3c(C(F)(F)F)cc(=O)oc3nc21 the results were SF1 activator -2, D1 mod 2.6, RORA act -12, M1 antag -17*, mHtt clearance 23, M1 agonist 429*, M1 agonist conf 2526* and M4 agonist ctr 2146*.
For COc1cc(NS(=O)(=O)c2ccc(C)cc2C)cc(OC)c1OC the results were SF1 activator -62, D1 mod -2.6, RORA act -50, M1 antag -1.3, mHtt clearance 43, M1 agonist 4.1*, M1 agonist conf inconclusive and M4 agonist ctr -54.
Screening COc1ccc2nc(NC(=O)C(NS(=O)(=O)c3cccs3)C(C)C)sc2c1 (centres undefined) returned SF1 activator 1, D1 mod -0.94, RORA act 6, M1 antag 0.42, mHtt clearance 23 and M1 agonist -0.077.
Screening COc1ccc(C(=O)Nc2ccccc2N2CCOCC2)cc1Br returned SF1 activator -14, RORA act 3, M1 antag 0.0049 and M1 agonist 1.6.
For O=C1CC(=C2c3ccccc3-c3ccccc32)C(=O)N1CCCCN1CCN(c2ccccc2)CC1 the results were mHtt clearance 49.
`CC1(C)NC(=O)N(CC(O)Cn2nnc3ccccc32)C1=O` (centres undefined) gave SF1 activator -13, RORA act 6, M1 antag -0.21, mHtt clearance 11 and M1 agonist -0.31.
